Key:
[1] = tested on: 786-0; assay: Percent growth of NCI cell line, renal: 786-0 exposed for 48 hr at 10e-4 concentration; type: functional, Homo sapiens
Method in brief: (§1)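 NCI panel cell lines exposed 48 h to 10^-8, 10^-6 and 10^-4 M drug; read-out is percent growth at each concentration.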

[2] = tested on: 786-0; assay: Percent growth of NCI cell line, renal: 786-0 exposed for 48 hr at 10e-6 concentration; type: functional, Homo sapiens; method in brief: as §1
[3] = tested on: 786-0; assay: Percent growth of NCI cell line, renal: 786-0 exposed for 48 hr at 10e-8 concentration; type: functional, Homo sapiens; method in brief: as §1
[4] = tested on: Calf thymus DNA; assay: CT-DNA binding required to produce a 50% drop in fluorescence of DNA-bound ethidium.; type: nucleic-acid assay; conditions: Bos taurus
Method in brief: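 Ethidium displacement from calf thymus DNA in 10 mM Na2HPO4, 10 mM NaH2PO4, 1 mM EDTA, pH 7.0, containing 1.26 μM ethidium bromide and 1 μM CT-DNA. Drug added serially from ~5 mM DMSO stock; 20 °C; fluorescence excitation 546 nm, emission 595 nm. C50 = drug concentration lowering DNA-bound ethidium fluorescence by 50%, mean of three determinations.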

[5] = tested on: DU-145; assay: Percent growth of NCI cell line, prostate: DU-145 exposed for 48 hr at 10e-6 concentration; type: functional, Homo sapiens; method in brief: as §1
[6] = tested on: DU-145; assay: Percent growth of NCI cell line, prostate: DU-145 exposed for 48 hr at 10e-8 concentration; type: functional, Homo sapiens; method in brief: as §1
[7] = tested on: HCT-15; assay: Percent growth of NCI cell line, colon: HCT-15 exposed for 48 hr at 10e-4 concentration; type: functional, Homo sapiens; method in brief: as §1
[8] = tested on: HCT-15; assay: Percent growth of NCI cell line, colon: HCT-15 exposed for 48 hr at 10e-6 concentration; type: functional, Homo sapiens; method in brief: as §1
[9] = tested on: HCT-15; assay: Percent growth of NCI cell line, colon: HCT-15 exposed for 48 hr at 10e-8 concentration; type: functional, Homo sapiens; method in brief: as §1
[10] = tested on: HT-29; assay: In vitro cytotoxic potency against HT-29 (human colon adenocarcinoma) cell line.; type: functional, cell-based
[11] = tested on: LoVo; assay: Cytotoxicity activity on LoVo/Dx human adenocarcinoma cell line after 144 hr of drug exposure; type: functional, cell-based
Method in brief: (§2)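 LoVo (sensitive) and LoVo/Dx (resistant) human colon adenocarcinoma cells seeded at 2.5 × 10^5 cells/mL medium; drug solutions added to culture.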

[12] = tested on: LoVo; assay: Cytotoxicity activity on LoVo/Dx human adenocarcinoma cell line after 1 hr of drug exposure; type: functional, cell-based
Method in brief: (§3)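 LoVo (sensitive) and LoVo/Dx (resistant) human colon adenocarcinoma cells seeded at 2.5 × 10^5 cells/mL medium; drug solutions added to culture. IC50 = drug concentration inhibiting cell growth by 50%, assays in triplicate.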

[13] = Percent growth of NCI cell line, melanoma: LOX IMVI exposed for 48 hr at 10e-4 concentration; type: functional, Homo sapiens; method in brief: as §1
[14] = Percent growth of NCI cell line, melanoma: LOX IMVI exposed for 48 hr at 10e-6 concentration; type: functional, Homo sapiens; method in brief: as §1
[15] = tested on: LOX IMVI; assay: Percent growth of NCI cell line, melanoma: LOX IMVI exposed for 48 hr at 10e-8 concentration; type: functional, Homo sapiens; method in brief: as §1
[16] = tested on: MCF7; assay: Percent growth of NCI cell line, breast: MCF-7 exposed for 48 hr at 10e-4 concentration; type: functional, Homo sapiens; method in brief: as §1
[17] = tested on: MCF7; assay: Percent growth of NCI cell line, breast: MCF-7 exposed for 48 hr at 10e-6 concentration; type: functional, Homo sapiens; method in brief: as §1
[18] = tested on: MCF7; assay: Percent growth of NCI cell line, breast: MCF-7 exposed for 48 hr at 10e-8 concentration; type: functional, Homo sapiens; method in brief: as §1
[19] = tested on: LoVo; assay: Cytotoxicity activity on LoVo human adenocarcinoma cell line after 144 hr of drug exposure; type: functional, cell-based; method in brief: as §2
[20] = tested on: LoVo; assay: Cytotoxicity activity on LoVo human adenocarcinoma cell line after 1 hr of drug exposure; type: functional, cell-based; method in brief: as §3
[21] = tested on: NCI-H460; assay: Percent growth of NCI cell line, lung-nsc: NCI-H460 exposed for 48 hr at 10e-4 concentration; type: functional, Homo sapiens; method in brief: as §1
[22] = tested on: NCI-H460; assay: Percent growth of NCI cell line, lung-nsc: NCI-H460 exposed for 48 hr at 10e-6 concentration; type: functional, Homo sapiens; method in brief: as §1
[23] = tested on: NCI-H460; assay: Percent growth of NCI cell line, lung-nsc: NCI-H460 exposed for 48 hr at 10e-8 concentration; type: functional, Homo sapiens; method in brief: as §1
[24] = tested on: OVCAR-4; assay: Percent growth of NCI cell line, ovarian: OVCAR-4 exposed for 48 hr at 10e-4 concentration; type: functional, Homo sapiens; method in brief: as §1
[25] = tested on: OVCAR-4; assay: Percent growth of NCI cell line, ovarian: OVCAR-4 exposed for 48 hr at 10e-6 concentration; type: functional, Homo sapiens; method in brief: as §1
[26] = tested on: OVCAR-4; assay: Percent growth of NCI cell line, ovarian: OVCAR-4 exposed for 48 hr at 10e-8 concentration; type: functional, Homo sapiens; method in brief: as §1
[27] = tested on: SNB-19; assay: Percent growth of NCI cell line, CNS: SNB-19 exposed for 48 hr at 10e-4 concentration; type: functional, Homo sapiens; method in brief: as §1
[28] = tested on: SNB-19; assay: Percent growth of NCI cell line, CNS: SNB-19 exposed for 48 hr at 10e-6 concentration; type: functional, Homo sapiens; method in brief: as §1
[29] = Percent growth of NCI cell line, leucemia K562 exposed for 48 hr at 10e-4 concentration; type: functional, Homo sapiens; method in brief: as §1
[30] = Percent growth of NCI cell line, leucemia K562 exposed for 48 hr at 10e-6 concentration; type: functional, Homo sapiens; method in brief: as §1
[31] = Percent growth of NCI cell line, leucemia K562 exposed for 48 hr at 10e-8 concentration; type: functional, Homo sapiens; method in brief: as §1
[32] = tested on: SNB-19; assay: Percent growth of NCI cell line, CNS: SNB-19 exposed for 48 hr at 10e-8 concentration; type: functional, Homo sapiens; method in brief: as §1
[33] = tested on: DU-145; assay: Percent growth of NCI cell line, prostate: DU-145 exposed for 48 hr at 10e-4 concentration; type: functional, Homo sapiens; method in brief: as §1

For `CN(C)CCn1c(=O)c2ccc3c4c(nn3CCN(C)C)c3cc(N)ccc3n(c1=O)c24`, the Growth [1] was -95%, the Growth [2] was -44% and the Growth [3] was 23%. For the same compound, the C50 [4] was 0.0009 µM, the Growth [5] was -11% and the Growth [6] was 59%. The Growth [7] was -75%, the Growth [8] was -25% and the Growth [9] was 54%. The IC50 [10] was 3.7 nM, the IC50 [11] was 16 nM and the IC50 [12] was 550 nM. For the same compound, the Growth [13] was -50%, the Growth [14] was -28% and the Growth [15] was 47%. The Growth [16] was -65%, the Growth [17] was -6% and the Growth [18] was 62%. For the same compound, the IC50 [19] was 0.52 nM, the IC50 [20] was 130 nM and the Growth [21] was -64%. The Growth [22] was -28%, the Growth [23] was 16% and the Growth [24] was -51%. For the same compound, the Growth [25] was -47%, the Growth [26] was 55% and the Growth [27] was -69%. The Growth [28] was -14%, the Growth [29] was -15% and the Growth [30] was 7%. For the same compound, the Growth [31] was 45%, the Growth [32] was 43% and the Growth [33] was -67%.

Reference: ChEMBL document CHEMBL1135709, “2,6-Di(omega-aminoalkyl)-2,5,6,7-tetrahydropyrazolo[3,4,5-mn]pyrimido[5,6,1-de]acridine-5,7-diones: novel, potent, cytotoxic, and DNA-binding agents” (J Med Chem, 2002)
